Screens: PubChem BioAssay, several laboratories
Shown are actives, neighbours in structure and some others; about 1.8% of the full set was active somewhere.
TNAP inh no acc: TNAP (human) inhibition, acceptor-free conditions | 0.26% of 200,000 active | inhibition, % at 20 µM | purified TNAP, CDP-star luminescence, 30 min | AID 1012 | P05186;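 active = tissue-nonspecific alkaline phosphatase inhibition above about 50% at 20 µM in the single-dose screen, limit read from the data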;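 also: 0% = DMSO negative control and 100% = EDTA positive control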
Ins promoter up: MIN6 insulin promoter up-regulation; MIN6 insulin promoter-GFP reporter, high-content imaging; stronger effect = higher value; z-score at 5 µM; 0.3% of 190,000 active; AID 1625;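 active = z-score above 3 at 5 µM with at least 500 cells counted in the well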
NCF1 inh: blocks human p47phox regulatory protein of NADPH oxidases; P14598; p47phox/p22phox peptide binding, fluorescence polarization, 2 h; inhibition, % at 24.7 µM; 0.53% of 220,000 active;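 active = inhibition above about 30%, limit read from the data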;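 also: 0% = p47phox with labelled peptide and 100% = labelled peptide alone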
Target sequence (P14598 whole entry, looked up): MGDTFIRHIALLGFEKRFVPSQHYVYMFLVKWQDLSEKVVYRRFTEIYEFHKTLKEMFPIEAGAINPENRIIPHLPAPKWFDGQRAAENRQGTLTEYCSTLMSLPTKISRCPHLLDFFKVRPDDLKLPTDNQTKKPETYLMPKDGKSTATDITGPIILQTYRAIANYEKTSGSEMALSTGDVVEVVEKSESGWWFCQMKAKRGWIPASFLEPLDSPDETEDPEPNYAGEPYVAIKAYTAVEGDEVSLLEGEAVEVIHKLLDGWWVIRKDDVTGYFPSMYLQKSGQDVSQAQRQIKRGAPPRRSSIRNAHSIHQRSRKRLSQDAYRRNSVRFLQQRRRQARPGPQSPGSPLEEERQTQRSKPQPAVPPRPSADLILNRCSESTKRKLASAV
TNAP act hiacc: TNAP (human) activation, high acceptor; purified TNAP, CDP-star luminescence, 1 M DEA, 30 min; stronger effect = higher value; 0 = EDTA background, 1 = DMSO-only activity; activation factor at 20 µM; 200,000 tested, under 10 active;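 active = activation factor at least 2 at 20 µM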
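Test system – human TNAP · Doses – 20 µM single point · Incubation – 30 min, room temperature · Signal – luminescent substrate turnover signal · Read-out basis – activation factor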
TNAP inh hi DEA: blocks human TNAP under high phosphate acceptor concentration. purified TNAP, CDP-star luminescence, 1 M DEA. 0.03% of 200,000 active. P05186. inhibition, % at 20 µM;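 active = over 50% inhibition of tissue-nonspecific alkaline phosphatase at 20 µM in the single-dose screen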;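 also: plate controls were DMSO wells for no effect and EDTA-quenched wells as full inhibition for full effect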
Autophagy HCS: autophagy modulation, high-content screen | MEF GFP-LC3 puncta imaging; test concentration mostly 10 µM | calls only at 10 µM (by protocol) | 0.98% of 190,000 active;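 active = percentage of spot-positive cells more than 3 SD above its plate mean, without a fluorescence outlier flag or 80% toxicity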;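 also: spot-positive cell cutoff set from DMSO-treated cells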
* hit, by the source's call; i = inactive; . = no result given; + = active, no number; ! = a repeat was not active.

SMILES | TNAP inh no acc | Ins promoter up | NCF1 inh | TNAP act hiacc | TNAP inh hi DEA | Autophagy HCS
Cc1ccc(-c2nc3cccnc3o2)cc1NC(=O)COc1ccc(C(C)(C)C)cc1 | 0 | -1.6 | -33 | 1 | -3 | i
Cc1ccc(NC(=O)c2ccc(COc3ccc4c(c3)CCC4)cc2)c(C)c1 | -9 | 0.15 | -11 | 1 | 4 | i
CC(C(=O)NCC1CCCO1)N(C(=O)c1snc(C(N)=O)c1N)c1ccccc1 (stereo unspecified) | -14 | 0.07 | -3 | 1 | -4 | i
O=C(c1ccc(Br)cc1)c1cc([N+](=O)[O-])ccc1N1CCOCC1 | -8 | 0.28 | 4 | 1 | 1 | +
CCOC(=O)/C(C#N)=C\c1ccc(OC)c(OC)c1 | -8 | -0.01 | -8 | 1.1 | -6 | i
Cn1c(Cn2nnc3ccccc32)nnc1SCC(=O)Nc1nccs1 | -8 | . | -55 | 0.9 | 5 | +
Cc1ccc(/C=C/C(=O)c2c(C)nc3ccccn23)cc1 | -8 | 0.43 | -1 | 1 | -1 | i
Fc1ccccc1CSCc1nc2ccccc2[nH]1 | -18 | -0.1 | -7 | 1 | -2 | +
C=CCn1c(CCNC(=O)c2ccccc2F)nnc1SCC(=O)Nc1nc2ccccc2s1 | 0 | -0.62 | -9 | 1 | 1 | i
CCn1c(=O)c2c(nc3n2CCCN3c2cccc(C)c2)n(C)c1=O | . | -0.75 | 8 | . | . | .
Cn1nc(-c2ccc(Cl)cc2)c2cc(C(=O)NCCCN3CCCC3)sc21 | -15 | -0.32 | -37 | 1.1 | -9 | +
Cc1ccccc1NS(=O)(=O)c1ccc(OCC(=O)NCc2cccnc2)cc1 | -10 | -0.26 | -5 | 1 | 2 | +
Cc1cccc2cc3c(N)c(C(=O)Nc4ccc(N5CCOCC5)cc4)sc3nc12 | 6 | -0.2 | -45 | 0.9 | 6 | i
CCNS(=O)(=O)c1ccc(CCC(N)=O)cc1 | -6 | -0.16 | -1 | 1 | -1 | i
Cc1nc2ccccc2c2oc(C(=O)NCc3ccc4c(c3)OCO4)cc12 | -5 | -0.36 | 121* | 1.1 | -10 | i
O=[N+]([O-])/C=C\c1ccc(N2CCCC2)c(F)c1 | 6 | -1.5 | 36* | 0.8 | 15 | i
Cc1ccc(C(=O)OCC(=O)c2cc(C)n(CC3CCCO3)c2C)cc1 (stereo unspecified) | -3 | -0.25 | 59* | 1 | -1 | i
Cc1cc(N2C(=O)C3CCC(c4ccccc4)CC3C2=O)no1 (stereo unspecified) | -17 | 0.12 | -110 | 1.1 | -6 | i
COCCNC(=S)N/N=C(\C)c1ccc(OC)cc1 | 1 | 0.99 | -11 | 1 | 3 | i
CSc1nnc(C)c(/C=C/Nc2ccc(F)cc2F)n1 | 5 | 0.04 | -9 | 0.9 | 5 | i
Cc1nc2ccccc2n2c(O)c(CC(=O)O)cc12 | -17 | 0.23 | 35* | 1 | -2 | i
CC1CCC(C(C)C)C(OC(=O)Cn2c(-c3ccc(Br)cc3)[n+](C)c3ccccc32)C1 (stereo unspecified) | -10 | -1.9 | 10 | 1 | -3 | +!
CN(C)CCNC(=O)c1cc2sc3ccccc3c2s1 | -8 | -0.29 | -7 | 1 | -1 | i
COc1cc2c(cc1NS(=O)(=O)N1CCCCC1)oc1ccccc12 | -1 | 1.8 | -8 | 1 | -3 | i
N#Cc1cc2ccccc2nc1SCC(=O)Nc1ccccc1N1CCOCC1 | -4 | -0.12 | -7 | 1 | 1 | +
SMILES | TNAP inh no acc | Ins promoter up | NCF1 inh | TNAP act hiacc | TNAP inh hi DEA | Autophagy HCS
O=P(COCCOCCOCCOCP(=O)(c1ccccc1)c1ccccc1)(c1ccccc1)c1ccccc1 | -8 | -0.71 | 0 | 1 | -1 | i
CC1Oc2ccccc2C=C1/C=N/Nc1ccc(C(=O)O)cc1 (stereo unspecified) | . | -0.05 | -19 | . | . | .
CN(C)c1ccc(-c2nnn(CC(=O)NCc3ccc4c(c3)OCO4)n2)cc1 | -17 | -0.45 | -5 | 1.1 | -6 | i
COc1cc(C2C(C#N)=C(N)Oc3n[nH]c(-c4cccs4)c32)cc(OC)c1O (stereo unspecified) | 54* | 0.12 | -42 | 0.6 | 38 | i
COc1ccc(CC(=O)NNC(=O)c2nn(Cc3ccccc3)c(=O)c3ccccc23)cc1OC | . | 0.09 | 142* | . | . | .
c1ccc(-n2ncc3c(N4CCN(c5ccccn5)CC4)nc(N4CCCCCC4)nc32)cc1 | -10 | 4.1* | -1 | 1 | 4 | i
Cc1ccc(NN2C(=O)C=C(c3ccccc3)C2=O)cc1 | -14 | -0.21 | -12 | 1 | 0 | i
CCOP(=O)(O)c1ccccc1OCCOCCOc1ccccc1P(=O)(O)OCC | -15 | 1.1 | -20 | 1.1 | -6 | i
Cc1ccc(-c2cc(C(=O)N/N=C/C=C/c3ccccc3)n[nH]2)s1 | 33 | -0.02 | -12 | 1.1 | -5 | i
COc1cccc(C(=O)N/N=C/C(Br)=C/c2ccccc2)c1 | -7 | . | -2 | 1 | 2 | i
CCOc1ccc(N/C=C/C(=O)c2ccccc2)c([N+](=O)[O-])c1 | 6 | -0.6 | 31* | 0.9 | 13 | i
O=[N+]([O-])c1ccc(Sc2nc3ccccc3o2)c([N+](=O)[O-])c1 | 15 | 1.3 | -6 | 1 | -4 | i
COc1ccc(-c2cc(-c3ccccc3)c(C#N)c(S(C)=O)n2)cc1 (stereo unspecified) | -15 | -3.5 | -17 | 1.1 | -9 | +
Cc1c(C(c2ccc(O)cc2)c2c(C)n(C)n(-c3ccccc3)c2=O)c(=O)n(-c2ccccc2)n1C | -9 | . | -6 | 1 | -2 | i
CCc1ccc(C(=O)CSc2n[nH]c(-c3ccncc3)n2)cc1 | 6 | . | -4 | 1 | -4 | i
CC(C)CNc1nc(Oc2ccc(=O)[nH]n2)nc(N(C)C)n1 | -5 | . | + | 1 | -1 | i
CCc1nc(SCc2ccc(F)cc2)[nH]c(=O)c1C#N | -4 | . | -8 | 1 | 1 | i
C=CCNc1sc(C(=O)c2ccc(Br)s2)c(N)c1C#N | 0 | . | -31 | 1 | 2 | +
CCCc1n[nH]c2c1/C(=N\OCC)CC(C)(C)C2 | . | -0.32 | -11 | . | . | .
COc1ccc(/C=N/Nc2ccc([N+](=O)[O-])cc2S(=O)(=O)N2CCN(C)CC2)cc1 | -4 | 0.19 | -23 | 0.9 | 14 | +
CC1(c2ccc(Cl)cc2)NC(=O)N(CC(=O)N2CCCC2)C1=O (stereo unspecified) | -13 | 0.23 | 5 | 1 | -4 | i
Cc1ccc(C(=O)N/C(=C/c2cn(-c3ccccc3)nc2-c2ccccc2)C(=O)O)cc1 | -14 | . | 2 | 1 | -2 | i
Cc1cc(/C=C2\SC(=S)N(Cc3ccco3)C2=O)c(C)n1-c1ccccc1 | 6 | 1.2 | -62 | 0.8 | 22 | +
Cc1ccc(Nc2c(-c3cccnc3)nc3ccc(Br)cn23)cc1 | -15 | -0.76 | -1 | 1 | -3 | +
COc1ccc(C2C(C(=O)c3ccccc3)=C(C)Nc3nc4ccccc4n32)c(OC)c1 (stereo unspecified) | -5 | 3.8* | -17 | 1 | -2 | i
CC1(C)CC(=O)C2=C(C1)N=c1s/c(=C/c3ccc(F)c(F)c3)c(=O)n1C2c1ccc(F)cc1 (stereo unspecified) | -2 | -0.84 | -8 | 1 | 5 | +
CCO[C@@H]1OC(C(=O)NCc2ccccc2)=C[C@H](c2ccc(Br)cc2)[C@H]1CCCO | -7 | -1.6 | -14 | 1.1 | -7 | i
